Reference: paper PMC11127568 (ACS infectious diseases, 2024)
Where two headings read alike, the source gives them in different places.

What was measured:
B. duncani [1] = test: microbe, parasite or virus in culture; assay type: cell-based, Babesia duncani (WA1); settings: read-out: IC50 B. duncani
[2] = system: human cell lines (HeLa, HepG2, HEK, and HCT116); test: Drug cytotoxicity evaluation; assay type: cell-based; settings: 48 h, read-out: IC50 Human cell lines
B. duncani [3] = test: In vitro drug-drug interaction with atovaquone by isobologram analysis; assay type: cell-based, Babesia duncani; settings: combination with atovaquone; for Mode of Interaction: isobologram analysis
Method in brief: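 B. duncani WA1 grown in A+ human RBCs, DMEM/F12, 5% hematocrit. […] SYBR Green I lysis read-out (ex 497/em 520 nm). FIC50 = IC50 in combination/IC50 alone, summed; ΣFIC50 <0.8 synergy, 0.8–<1.4 additive, ≥1.4 antagonism. ≥2 independent experiments, triplicates.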

B. duncani [4] = test: In vivo efficacy in B. duncani lethal infection model in C3H/HeJ mice; set-up: species or system mouse (C3H/HeJ); settings: for Survival after monotherapy: lethal B. duncani infection, 10 mg/kg oral daily DPI 3 to 7
Method in brief: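 Female C3H/HeJ mice (6 weeks, 5 per group) were infected intravenously with 1×10³ B. duncani WA1-infected RBCs. Oral gavage was given daily on DPI 3–7 with 100 μl PEG 400 vehicle or test compound at 10 mg/kg. Parasitemia came from Giemsa-stained thin blood smears, with at least 3000 RBCs counted, followed to DPI 84. Survival by Kaplan-Meier.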

B. microti = test: In vivo efficacy in B. microti chronic infection model in CB.17/SCID mice; set-up: species or system mouse (CB.17/SCID); settings: SCID mice, 10 mg/kg oral
[5] = B. duncani, 10 mg/kg oral DPI 3 to 7

Row | SMILES | IC50 (B. duncani [1]) [nM] | Mode of Interaction (B. duncani [3]) | Survival after monotherapy (B. duncani [4]) | other results
1 | O=C1C(O)=C([C@H]2CC[C@H](c3ccc(Cl)cc3)CC2)C(=O)c2ccccc21 [Atovaquone, reference compound] |  |  |  | IC50 (B. duncani [1]; Babesia duncani, Erythrocyte, in Homo sapiens, 62 h): 72 ± 6 nM; IC50 [2]: 5 µM
2 | COc1cc2[nH]c(C)c(-c3ccc(-c4ccc(OC(F)(F)F)cc4)cc3)c(=O)c2cc1Cl [ELQ-596] | 32 ± 4.9 | additive (0.8 ≤ ΣFIC50 < 1.4 = additive) |  | 
3 | CCOC(=O)OCOc1c(-c2ccc(-c3ccc(OC(F)(F)F)cc3)cc2)c(C)nc2cc(OC)c(Cl)cc12 [ELQ-598] | 37 ± 2.2 | additive (0.8 ≤ ΣFIC50 < 1.4 = additive) | survival of these mice for the duration of study | Parasites on Giemsa-stained thin-blood smears on monitoring until DPI 84 (B. duncani [4]; [5]): no parasites could be detected
4 | COc1cc2[nH]c(C)c(-c3ccc(-c4ccc(OC(F)(F)F)cc4)cc3)c(=O)c2cc1F [ELQ-650] | 22 ± 4.9 | additive (0.8 ≤ ΣFIC50 < 1.4 = additive) |  | 
5 | CCOC(=O)OCOc1c(-c2ccc(-c3ccc(OC(F)(F)F)cc3)cc2)c(C)nc2cc(OC)c(F)cc12 [ELQ-672] | 57 ± 18 | synergistic | animals ultimately succumbing to infection | Day parasites emerged (B. duncani [4]; [5]): 16 DPI; Parasitemia at DPI 19 (B. duncani [4]; [5]): 8%; Day parasites emerged (B. microti; vehicle DPI 17): 21 DPI; Day peak parasitemia reached (B. microti; vehicle DPI 21): 31 DPI; Mean FIC value (Σ FIC50) (B. duncani [3]; B. duncani in human red blood cells, fixed ratio method): 0.5
